FGF22 binding – binders of human FGF22 protein, primary screen, FGF22 synaptogenesis inhibitor project, biophysical, thermal shift, single point. activity (Tm shift, normalised), % at 9.99 µM. recombinant FGF22 thermal shift, SYPRO orange fluorescence; percent of sucrose octasulfate shift, DMSO zero. 340,000 tested, 1.5% active. Fibroblast growth factor 22 (Homo sapiens), Q9HCT0. AID 651658, 2012;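 active = mean Tm shift, scaled 0 neutral to 100 positive control, at about 1.3% or above, every replicate too, limit read from the data; inconclusive = no clear call, values can overlap the other calls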
Target sequence (Q9HCT0 whole entry, looked up): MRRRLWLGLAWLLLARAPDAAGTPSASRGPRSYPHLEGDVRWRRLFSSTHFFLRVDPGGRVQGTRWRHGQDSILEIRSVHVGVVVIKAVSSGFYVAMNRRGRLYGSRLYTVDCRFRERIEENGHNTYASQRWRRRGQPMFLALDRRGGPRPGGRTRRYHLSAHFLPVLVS
EWS-Fli block – EWS/Fli-driven NR0B1 reporter inhibitors, primary screen, A673 cells, NR0B1 luciferase, luminescence, MLPCN library; 350,000 tested, 0.67% active; inhibition, % at 12.6 µM; viability-normalised; AID 651661, 2012;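 active = mean inhibition of at least 50% after viability correction, with every replicate also passing that limit; inconclusive = mean reaches 50% but only one of two replicates passes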;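 also: firefly luciferase signal divided by Alamar Blue viability fluorescence both relative to DMSO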
HIV Env fusion – inhibitors of HIV-1 Env-driven cell-cell fusion, primary screen, HeLa-JRFL effector, CEM21 target cells, luciferase; inhibition, % at 12.3 µM; 360,000 tested, 1.1% active;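 active = mean replicate inhibition score of at least 50 and every replicate individually at or above 50; inconclusive = only one of the two criteria met; inactive = mean below 50 and not all replicates reaching 50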;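 also: 0% = plate neutral controls and 100% = maraviroc near 300 nM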
PAX8 reporter – inhibitors of PAX8-driven TPO luciferase reporter, primary screen, RMG-I cells, single concentration; inhibition, % at 12.6 µM; 360,000 tested, 1.2% active; SteadyGlo, 24 h; AID 652154, 2013;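 active = mean replicate inhibition at least 60% with every replicate also reaching 60%; inconclusive = only one of the two criteria is met; inactive = mean below 60% and not all replicates reaching 60%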;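 also: luciferase light reporting Pax8 driven TPO promoter activity; plate controls were median of neutral control wells for no effect and mitoxantrone controls for full effect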
FN deposition inh – inhibitors of fibronectin matrix deposition, primary screen, AH1F cells, Alexa488-fibronectin fluorescence, plate reader. AH1F fibroblasts, overnight. inhibition, % at 12.6 µM. 350,000 tested, 0.086% active. AID 743247, 2014;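 active = mean inhibition across replicates of 30% or more, regardless of how many single replicates reach that level; inconclusive = mean under 30% yet at least half of replicates reach 30%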;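 also: positive control wells lacked labelled fibronectin entirely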
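Schedule: 1 h cell adhesion before compound, then overnight fibronectin incubation; test system: AH1F fibroblast monolayer depositing Alexa488-labelled fibronectin into matrix; quantity: 10000 AH1F cells per well; probe or stimulus: fluorescent fibronectin at 24 nM final; signal: fluorescence, ex 485 nm, em 525 nm; evaluation: percent inhibition as loss of matrix-bound fibronectin fluorescence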
PGC1a acetyl inh – inhibitors of PGC1a acetylation signal, primary screen, cell-based, U2OS, AlphaScreen, inhibitor mode. AlphaScreen anti-acetyl-lysine; with virally co-expressed GCN5 acetyltransferase. inhibition, % at 15.6 µM. 350,000 tested, 0.17% active. AID 651687, 2012;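 active = every replicate shows inhibition of at least 40%; inconclusive = mean inhibition at least 40% but some replicate below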;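 also: 0% = neutral control wells and 100% = positive control wells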
An asterisk follows results filed as active; ? = inconclusive; / = no result given; [ ] = another dose, or the depositor's remark. The list is not random: actives were taken first. Their share in the collection is about 3.1%.

SMILES | FGF22 binding | EWS-Fli block | HIV Env fusion | PAX8 reporter | FN deposition inh | PGC1a acetyl inh
O=C(Cc1ccc(Cl)cc1)Nc1cccc2ncccc12 | -0.1 | 7.4 | -2.0 | 9.7 | 0.3 | /
C[C@@H]1CN([C@@H](C)CO)C(=O)c2cc(C#CC(C)(C)O)cnc2O[C@H]1CN(C)C(=O)CC1CC1 | 0.0 | -1.8 | -20.4[16.7 µM] | / | -6.3 | 5.9
O=C(O)c1ccccc1NC(=O)c1cc(-c2ccccc2)nc2ccccc12 | 3.9* | 9.3 | -0.4 | 0.7 | -0.6 | /
C[C@H]1CN([C@@H](C)CO)C(=O)Cc2cc(NC(=O)CCCCCC(=O)Nc3ccccc3N)ccc2O[C@H]1CN(C)Cc1ccncc1 | 0.0 | 9.4 | -2.7[16.7 µM] | -13.6 | / | 9.7
CC(CN1CCN(CC(C)C(=O)c2ccccc2)CC1)C(=O)c1ccccc1 (stereo unspecified) | 0.2 | 5.3 | 10.2 | 16.4 | / | 1.1
C[C@@H]1CN([C@@H](C)CO)C(=O)Cc2cc(NC(=O)NC3CCCCC3)ccc2O[C@H]1CN(C)Cc1ccc(-c2ccccc2)cc1 | 0.0 | 16.6 | 37.6[16.7 µM] | 79.5* | / | -7.7
COc1ccc(-n2nnnc2-c2cnc(N3CCCC3)nc2C(F)(F)F)cc1 | / | / | 72.3* | / | -11.2 | 6.8
C[C@@H](NC(=O)C[C@H]1CC[C@H](NC(=O)Cc2ccccn2)[C@H](CO)O1)c1ccccc1 | -0.2 | -10.5 | 13.4[16.7 µM] | 20.5 | 1.8 | 3.2
O=C(COc1ccccc1-c1ccccc1)N/N=C/c1ccc2ccccc2c1 | -0.3 | 39.7 | -10.1 | 93.5* | -13.9 | /
CNC[C@@H]1Oc2cc(C3=CCCC3)ccc2S(=O)(=O)N([C@@H](C)CO)C[C@H]1C | / | 5.7 | 13.0[16.7 µM] | -13.3 | -12.9 | 9.3
C/C(=N\Nc1ccc(Cl)cc1)c1c(O)cc(C)oc1=O | 43.0* | 3.2 | -2.5 | 5.5 | / | 23.9
Cc1ccc(NC(=O)Cn2c(=O)cnc3ccccc32)cc1S(=O)(=O)N1CCCCC1 | 0.1 | 7.4 | 8.3 | 12.4 | 1.0 | 0.1
C=CC[C@H](CC(=O)NCCO)C(=O)N[C@H](COC(=O)[C@@H](CC=C)Cc1ccc(F)cc1)Cc1ccccc1 | -0.1 | -1.5 | 59.1* | -4.5 | 7.5 | 4.8
NC(=O)[C@@H]1CCCN1Cc1nc(-c2ccc(C(F)(F)F)cc2)no1 | 43.0* | -7.1 | -6.4 | 2.6 | 0.0 | /
CN1CCN(/N=C/c2ccc(-c3ccccc3)cc2)CC1 | 0.2 | -82.2 | 23.1 | -149.9 | / | -14.9
CN(CC(=O)Nc1cccc(F)c1)C(=O)CCCc1cccs1 | -0.2 | -6.6 | / | 96.8* | 13.9 | /
CSc1nnc(C)c(=O)n1COC(=O)c1cc(Cl)ccc1[N+](=O)[O-] | 0.3 | 2.8 | 11.3 | 1.3 | -8.6 | -15.3
CC[C@@]1(C(=O)OC)N[C@H](CN(C)C(=O)c2ccc(C)cc2)[C@@H]2C(=O)N(C)C(=O)[C@@H]21 | 43.9* | 3.4 | 5.6 | 2.6 | -0.8 | /
O=C(C[C@H]1CC[C@H](NC(=O)Nc2cc(F)ccc2F)[C@H](CO)O1)Nc1ccccc1 | 0.3 | -1.3 | 7.3[16.7 µM] | / | / | -4.0
Cc1ccc(OCC(O)Cn2c3ccccc3c3ccccc32)cc1 (stereo unspecified) | / | / | 7.2 | / | 9.9 | -4.0
CCC(=O)Nc1ccc(NC(=S)NC(=O)c2cc3ccccc3o2)cc1 | 0.1 | 2.7 | 3.8 | -31.2 | -6.1 | /
O=C(C[C@H]1CC[C@H](NS(=O)(=O)c2ccccc2)[C@@H](CO)O1)NCCN1CCCCC1 | 0.1 | 2.2 | 13.9[16.7 µM] | -24.8 | / | -2.7
Cc1ccc(CNC(=O)CCCC(=O)Nc2cc(C)on2)cc1 | 43.1* | 3.0 | 5.3 | -3.9 | / | -1.9
COc1ccc(NC(=O)Nc2ccc3c(c2)C(=O)N([C@@H](C)CO)C[C@@H](C)[C@@H](CN(C)C(=O)NC(C)C)OCCCC[C@H](C)O3)cc1 | 0.1 | -6.5 | 15.4[16.7 µM] | -7.1 | 5.2 | -1.7
c1ccc(CSc2nnc(Cc3ccccc3)o2)cc1 | 0.0 | -54.3 | -1.4 | -83.7 | / | /
SMILES | FGF22 binding | EWS-Fli block | HIV Env fusion | PAX8 reporter | FN deposition inh | PGC1a acetyl inh
CNC(=O)C[C@@H]1CC[C@@H]2[C@@H](COc3ccc(NC(=O)Nc4cc(C)cc(C)c4)cc3C(=O)N2C)O1 | / | -7.0 | 1.7[16.7 µM] | -5.9 | -10.9 | -4.4
CN(C)c1ccc(-c2noc(C3CCN(S(=O)(=O)c4cccc(Cl)c4)CC3)n2)cc1 | / | / | 56.4* | / | / | /
CO[C@H]1CN(C)C(=O)c2ccc(NS(=O)(=O)c3cn(C)cn3)cc2OC[C@H](C)N(CCC(F)(F)F)C[C@@H]1C | 0.0 | / | / | -14.9 | 4.4 | 1.0
CC1(C)NC(=O)N(CCOCCOc2cccc(Oc3ccccc3)c2)C1=O | / | / | 60.2* | / | / | -10.6
CC(C)CC#Cc1ccc2c(c1)O[C@H](CN(C)Cc1cccc(F)c1)[C@@H](C)CN([C@@H](C)CO)S2(=O)=O | 0.0 | 62.1* | 6.1[16.7 µM] | / | -15.7 | 24.1
C[C@@H]1CCCCO[C@H](CN(C)C(=O)Nc2cccc3ccccc23)[C@H](C)CN([C@H](C)CO)C(=O)c2cc(N(C)C)ccc2O1 | -0.2 | 6.1 | -13.4[16.7 µM] | 54.6 | / | 22.8
Cc1ccc(C(=O)OCC(=O)NCCc2ccc(S(N)(=O)=O)cc2)o1 | 43.4* | 3.9 | -1.5 | -9.7 | 0.1 | 7.4
Cc1noc(C)c1NC(=O)N(C)C[C@@H]1Oc2ccc(NS(=O)(=O)c3ccc(F)cc3)cc2CC(=O)N([C@@H](C)CO)C[C@@H]1C | 0.1 | -8.1 | -4.6[16.7 µM] | / | / | 1.9
Cc1ccc(N(CC(=O)NCCc2ccc(F)cc2)S(=O)(=O)c2ccc(Cl)c([N+](=O)[O-])c2)c(C)c1 | -0.3 | 5.1 | 3.4 | 77.9* | -6.1 | 29.5
CC(C)NC(=O)N(C)C[C@H]1Oc2c(NC(=O)Nc3ccc(F)cc3)cccc2C(=O)N([C@H](C)CO)C[C@H]1C | -0.2 | -11.2 | / | 3.7 | 12.3 | 4.0
NNC(=O)c1sc(-c2ccc(Cl)cc2)cc1N | 43.5* | -42.8 | -27.8 | -46.6 | -2.4 | -8.5
CCCNC(=O)Nc1ccc2c(c1)C(=O)N(C)C[C@H](OC)[C@@H](C)CN(C(=O)C1CC1)[C@@H](C)CO2 | -0.1 | -12.9 | / | 8.8 | 2.2 | 1.0
COC(=O)[C@@]1(C)[C@H]2C(=O)N(Cc3ccccc3)C(=O)[C@H]2[C@H]2CN=C(SCc3ccc(C)cc3)N21 | -0.2 | -5.4 | 65.1* | 2.1 | -9.4 | -8.8
COc1ccc(OC)c(NC(=O)COc2ccc3c(c2)CCC3)c1 | 0.1 | -6.4 | 70.1* | -3.9 | -2.7 | /
Cc1cc(C)nc(NC(C)(C)C(=O)O)n1 | 44.0* | 8.8 | -15.2 | -10.1 | -13.5 | /
COc1ccc(-c2ccc3c(c2)O[C@@H](CN(C)Cc2ccccc2C(=O)O)[C@@H](C)CN([C@H](C)CO)S3(=O)=O)cc1 | 0.1 | -2.6 | 13.9[16.7 µM] | / | -5.9 | -1.8

Screening data from PubChem BioAssay.
